Experimental data of several laboratories.
Each line is one published result; the experiments were not run side by side.
Target: Serine/threonine-protein kinase mTOR (MTOR, Homo sapiens, UniProt P42345)

SMILES | observed | mode | technique | concentration | endpoint | result
Cc1cc(O)c(-c2ccc([C@@H](C)CN(C)C)cc2)c2c1[nH]c(=O)c1sccc12 | cell-free assay | inhibitor | – | 0.1 µM | inhibition | 9.2%
CN1CCN(C(=O)c2ccc(NC(=O)Nc3ccc(N(C)c4ccnc(Nc5ccc(CS(C)(=O)=O)cc5)n4)cc3)cc2)CC1 | binding | – | – | 1 µM | remaining binding | 100%
CCCCC(=O)Nc1ccc(-c2ccc3ncn(CCC)c(=O)c3c2)cn1 | binding | – | competition with immobilised ligand | 0.5 µM | remaining binding | 67%
CO[C@@H]1[C@H](N(C)C(=O)c2ccccc2)C[C@H]2O[C@]1(C)n1c3ccccc3c3c4c(c5c6ccccc6n2c5c31)C(=O)NC4 | enzyme activity | inhibitor | – | 1 µM | inhibition | 0%
C1=C/COCc2cc(ccc2OCCN2CCCC2)Nc2nccc(n2)-c2cccc(c2)COC/1 | binding | – | – | 0.1 µM | remaining binding | 72%
C=CC(=O)N1CCC([C@@H]2CCNc3c(C(N)=O)c(-c4ccc(Oc5ccccc5)cc4)nn32)CC1 | enzyme activity | inhibitor | – | 1 µM | inhibition | 0%
COc1ccc2[nH]c3c4[nH]c5ccc(OC)cc5c4c4c(c3c2c1)C(=O)NC4=O | binding | – | – | 1 µM | remaining binding | 100%
COc1ccc2oc(-c3ccc4nc(N)oc4c3)c/c(=N\c3ccccc3NC(=O)CCN)c2c1 | cell-free assay | – | – | 1 µM | remaining signal | 7%
